By Ki is commonly meant a dissociation constant, usually derived from enzyme kinetics or from competition with a known ligand. Higher therefore signals a looser hold on the target. In general, EC50 refers to the concentration needed to bring the measured effect to its halfway point.

Experiment [1] concerns the target T1, Androgen receptor (Homo sapiens, UniProt P10275).
T1 sequence (P10275 whole entry): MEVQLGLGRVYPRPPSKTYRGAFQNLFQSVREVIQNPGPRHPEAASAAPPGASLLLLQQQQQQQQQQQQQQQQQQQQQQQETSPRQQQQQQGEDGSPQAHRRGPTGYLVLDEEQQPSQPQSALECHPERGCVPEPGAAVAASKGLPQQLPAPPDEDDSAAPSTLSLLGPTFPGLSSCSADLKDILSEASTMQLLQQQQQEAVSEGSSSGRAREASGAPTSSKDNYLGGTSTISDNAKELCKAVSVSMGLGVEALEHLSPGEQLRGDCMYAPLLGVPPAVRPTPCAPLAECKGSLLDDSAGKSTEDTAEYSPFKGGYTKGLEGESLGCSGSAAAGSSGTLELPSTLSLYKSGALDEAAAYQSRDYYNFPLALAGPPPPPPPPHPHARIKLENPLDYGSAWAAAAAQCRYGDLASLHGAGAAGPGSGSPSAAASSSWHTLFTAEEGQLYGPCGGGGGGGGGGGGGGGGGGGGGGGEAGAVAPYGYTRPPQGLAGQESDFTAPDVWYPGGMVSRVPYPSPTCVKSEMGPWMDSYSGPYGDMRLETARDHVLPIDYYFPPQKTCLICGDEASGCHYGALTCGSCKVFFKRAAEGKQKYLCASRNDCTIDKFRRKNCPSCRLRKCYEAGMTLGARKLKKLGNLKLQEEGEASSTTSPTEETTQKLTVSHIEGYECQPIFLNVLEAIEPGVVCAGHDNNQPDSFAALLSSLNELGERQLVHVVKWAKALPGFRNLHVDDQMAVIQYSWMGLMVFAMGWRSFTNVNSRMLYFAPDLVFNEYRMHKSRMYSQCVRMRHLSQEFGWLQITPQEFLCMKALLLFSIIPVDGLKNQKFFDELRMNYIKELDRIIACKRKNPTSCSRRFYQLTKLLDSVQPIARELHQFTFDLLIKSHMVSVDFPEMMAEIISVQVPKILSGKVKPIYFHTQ
Nature of the experiment: Binding affinity to androgen receptor (unknown origin) by fluorescence assay. The essentials:
(§1)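 Fluorescence polarization competition between test compound and a fluorescently labeled ligand for binding to full-length receptor or its ligand binding domain. IC50 was fit to the signal by four-parameter logistic equation. Ki = IC50/(1 + ligand concentration/Kd) (Cheng–Prusoff).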

The target of experiment [2] is T2, Glucocorticoid receptor (Homo sapiens) (UniProt P04150).
T2 sequence (whole entry): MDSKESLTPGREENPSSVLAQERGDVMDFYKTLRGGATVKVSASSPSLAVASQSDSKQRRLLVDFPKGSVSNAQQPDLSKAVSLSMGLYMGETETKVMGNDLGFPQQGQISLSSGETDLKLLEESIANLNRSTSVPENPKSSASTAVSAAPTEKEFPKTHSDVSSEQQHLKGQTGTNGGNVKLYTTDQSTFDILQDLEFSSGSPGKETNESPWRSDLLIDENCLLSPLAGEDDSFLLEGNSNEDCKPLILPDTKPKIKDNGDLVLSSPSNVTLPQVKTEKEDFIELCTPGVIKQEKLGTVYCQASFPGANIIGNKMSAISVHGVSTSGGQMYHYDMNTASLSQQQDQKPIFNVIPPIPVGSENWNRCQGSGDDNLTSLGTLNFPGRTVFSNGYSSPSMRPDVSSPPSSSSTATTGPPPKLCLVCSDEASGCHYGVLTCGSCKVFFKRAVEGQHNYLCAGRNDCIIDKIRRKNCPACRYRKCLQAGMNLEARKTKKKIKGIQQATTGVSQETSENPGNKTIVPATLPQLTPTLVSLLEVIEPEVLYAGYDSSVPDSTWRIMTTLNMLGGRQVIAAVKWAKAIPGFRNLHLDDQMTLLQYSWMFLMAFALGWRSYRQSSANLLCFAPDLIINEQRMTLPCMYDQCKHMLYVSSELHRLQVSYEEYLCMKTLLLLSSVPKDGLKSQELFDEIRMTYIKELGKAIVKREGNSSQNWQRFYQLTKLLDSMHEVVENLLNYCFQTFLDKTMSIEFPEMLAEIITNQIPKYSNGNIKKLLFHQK
In words: Transrepression activity at glucocorticoid receptor in human A549 cells assessed as inhibition of IL1beta-stimulated NFkappaB-dependent E-selectin transcription by luciferase reporter gene assay relative to dexamethasone. The class given is cell-based. The essentials: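 In A549 lung epithelial cells, NFkB activity was induced with IL-1β (0.5 ng/ml). Inhibition was quantitated as decreased luciferase activity. […] Values are means of two or more experiments in triplicate.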
On the technique in general: Reporter assays use an easily measured gene product as a stand-in for the process of interest.

Experiment [3] deals with T3, Glucocorticoid receptor (Homo sapiens, UniProt P04150).
T3 sequence (P04150 whole entry): T2 sequence (whole entry)
Nature of the experiment: Transactivation activity at glucocorticoid receptor ligand binding domain (unknown origin) expressed in human Hela cells co-expressing GAL4 DNA binding domain assessed as NP-1-stimulated GRE activation by luciferase reporter gene assay. Format: cell-based.

Experiment [4] has as its target T3, Glucocorticoid receptor. Nature of the experiment: Binding affinity to glucocorticoid receptor (unknown origin) by fluorescence assay.
The target of experiment [5] is T3, Glucocorticoid receptor. In words: Transrepression activity at glucocorticoid receptor in human A549 cells assessed as inhibition of IL1beta-stimulated NFkappaB-dependent E-selectin transcription by luciferase reporter gene assay. Format: cell-based.
Experiment [6] deals with T4, Progesterone receptor (Homo sapiens, UniProt P06401).
T4 sequence (P06401 whole entry): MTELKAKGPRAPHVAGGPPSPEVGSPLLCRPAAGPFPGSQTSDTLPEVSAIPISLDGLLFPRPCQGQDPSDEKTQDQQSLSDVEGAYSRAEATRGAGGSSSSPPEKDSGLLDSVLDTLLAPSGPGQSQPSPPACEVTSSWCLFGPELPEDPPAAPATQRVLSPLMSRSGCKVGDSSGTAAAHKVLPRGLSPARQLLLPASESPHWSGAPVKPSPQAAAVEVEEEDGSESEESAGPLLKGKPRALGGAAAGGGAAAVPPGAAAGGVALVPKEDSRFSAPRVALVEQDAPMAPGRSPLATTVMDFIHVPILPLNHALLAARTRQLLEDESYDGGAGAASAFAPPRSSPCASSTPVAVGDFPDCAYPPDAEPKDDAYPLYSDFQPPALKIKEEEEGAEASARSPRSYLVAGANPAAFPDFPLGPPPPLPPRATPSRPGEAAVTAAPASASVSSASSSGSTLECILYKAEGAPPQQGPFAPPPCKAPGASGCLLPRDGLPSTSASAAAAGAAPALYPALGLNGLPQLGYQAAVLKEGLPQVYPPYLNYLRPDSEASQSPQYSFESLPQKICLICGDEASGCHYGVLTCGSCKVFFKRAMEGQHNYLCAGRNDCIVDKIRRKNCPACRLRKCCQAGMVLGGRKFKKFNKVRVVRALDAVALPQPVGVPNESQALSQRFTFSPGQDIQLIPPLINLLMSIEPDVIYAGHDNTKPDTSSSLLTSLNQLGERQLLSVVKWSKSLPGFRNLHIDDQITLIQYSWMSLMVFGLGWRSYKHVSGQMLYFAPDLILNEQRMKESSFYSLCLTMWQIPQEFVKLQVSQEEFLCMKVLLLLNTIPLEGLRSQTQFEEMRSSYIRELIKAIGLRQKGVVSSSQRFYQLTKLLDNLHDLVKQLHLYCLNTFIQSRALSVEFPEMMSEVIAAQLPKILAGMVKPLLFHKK
In words: Binding affinity to progesterone receptor (unknown origin) by fluorescence assay. The essentials: as §1

SMILES strings stand for the structures. Bounds are passed on as bounds.

Regarding `CC(C)(C)NC(=O)NCC(C)(C)[C@@H](c1ccccc1)c1ccc2c(cnn2-c2ccc(F)cc2)c1`, the Ki in experiment [1] was > 5000 nM; in experiment [4], 5.14 nM; in experiment [6], > 5000 nM. Further, in experiment [2], the Efficacy is 65%. Besides, the EC50 in experiment [3] was determined as 429 nM; in experiment [5] it was 58 nM.

With `CC(C)(CNC(=O)CC(F)(F)F)[C@@H](c1ccccc1)c1ccc2c(cnn2-c2ccc(F)cc2)c1`, the Ki was > 5000 nM in experiment [1], 0.81 nM in experiment [4] and > 5000 nM in experiment [6]. The Efficacy in experiment [2] was found to be 90%. Moreover, the EC50 in experiment [3] is 129 nM; in experiment [5], 6.85 nM.

For the compound `CC(C)(CNS(=O)(=O)CC(F)(F)F)[C@@H](c1ccccc1)c1ccc2c(cnn2-c2ccc(F)cc2)c1`, the results for the Ki in experiment [1], in experiment [4] and in experiment [6] were > 5000 nM, 0.64 nM and 406 nM, respectively. Further, in experiment [2], the Efficacy came to 86%. Moreover, the EC50 worked out at 202 nM in experiment [3] and 7.6 nM in experiment [5].

Source of the values: ChEMBL document CHEMBL2424625, “Synthesis and structure-activity relationships of novel indazolyl glucocorticoid receptor partial agonists” (Bioorg Med Chem Lett, 2013).
